Activity calls are given as the source filed them. The calls are words filed in the database; no cut-off is given here.
Tests used:
INA-6 [1] = experiment: Inhibition of heat shock response in human INA-6 cells assessed as reduction in HSF-1 mediated upregulation of the heat shock protein HSP72 at 50 uM preincubated for 4 hrs followed by HSP90 inhibitor and HSR inducer NVP-AUY922 addition measured after 4 hrs by ELISA; type: functional, cell-based
Method in brief: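 HSP72 quantified by ELISA in the same protein lysates used for Western blots. INA-6 cells received compound for 4 h, then NVP-AUY922 co-treatment for 4 h more to stimulate HSF1. DMSO-only and NVP-AUY922-only cells served as negative and positive controls.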

INA-6 [2] = experiment: Inhibition of heat shock response in human INA-6 cells assessed as reduction in HSF-1 mediated upregulation of the heat shock protein HSP27 at 50 uM preincubated for 4 hrs followed by HSP90 inhibitor and HSR inducer NVP-AUY922 addition measured after 4 hrs by Western blot method; type: functional, cell-based
Method in brief: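 INA-6 myeloma cells pretreated with test compound for 4 h, then co-treated with the HSP90 inhibitor/HSR inducer NVP-AUY922 for a further 4 h. Cells harvested; HSP72, HSP27, HSF1 or phospho-HSF1 probed by Western blot with β-actin as loading control. DMSO-only cells were the negative control; NVP-AUY922-only cells were the positive control.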

[3] = biological target: MICOS complex subunit MIC60 (Homo sapiens) (UniProt Q16891); experiment: Binding affinity to MICOS complex subunit MIC60 in human INA-6 cells after 3 hrs by nanoLC-MS/MS method; type: cell-based
Method in brief: (§1)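 The biotinylated inhibitor was loaded on streptavidin beads, with empty beads as the control. Eluates were trypsin-digested and run by nanoLC-MS/MS. Inhibitor/control ratios came from label-free quantification, taken as medians of five biological replicates. Enrichment was called at Benjamini-Hochberg-adjusted limma p < 0.02.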

[4] = biological target: MICOS complex subunit MIC10 (Homo sapiens) (UniProt Q5TGZ0); experiment: Binding affinity to MICOS complex subunit MIC10 in human INA-6 cells after 3 hrs by nanoLC-MS/MS method; type: cell-based; method in brief: as §1
Sequence of MICOS complex subunit MIC10 (Homo sapiens) (Q5TGZ0 whole entry, one chain of several): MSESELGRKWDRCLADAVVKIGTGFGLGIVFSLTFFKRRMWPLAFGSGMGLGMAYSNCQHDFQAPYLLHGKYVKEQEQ

[5] = biological target: CCR4-NOT transcription complex subunit 1 (Homo sapiens) (UniProt A5YKK6); experiment: Binding affinity to CCR4-NOT transcription complex subunit 1 in human INA-6 cells after 3 hrs by nanoLC-MS/MS method; type: cell-based; method in brief: as §1
Sequence of CCR4-NOT transcription complex subunit 1 (Homo sapiens) (A5YKK6 whole entry, one chain of several): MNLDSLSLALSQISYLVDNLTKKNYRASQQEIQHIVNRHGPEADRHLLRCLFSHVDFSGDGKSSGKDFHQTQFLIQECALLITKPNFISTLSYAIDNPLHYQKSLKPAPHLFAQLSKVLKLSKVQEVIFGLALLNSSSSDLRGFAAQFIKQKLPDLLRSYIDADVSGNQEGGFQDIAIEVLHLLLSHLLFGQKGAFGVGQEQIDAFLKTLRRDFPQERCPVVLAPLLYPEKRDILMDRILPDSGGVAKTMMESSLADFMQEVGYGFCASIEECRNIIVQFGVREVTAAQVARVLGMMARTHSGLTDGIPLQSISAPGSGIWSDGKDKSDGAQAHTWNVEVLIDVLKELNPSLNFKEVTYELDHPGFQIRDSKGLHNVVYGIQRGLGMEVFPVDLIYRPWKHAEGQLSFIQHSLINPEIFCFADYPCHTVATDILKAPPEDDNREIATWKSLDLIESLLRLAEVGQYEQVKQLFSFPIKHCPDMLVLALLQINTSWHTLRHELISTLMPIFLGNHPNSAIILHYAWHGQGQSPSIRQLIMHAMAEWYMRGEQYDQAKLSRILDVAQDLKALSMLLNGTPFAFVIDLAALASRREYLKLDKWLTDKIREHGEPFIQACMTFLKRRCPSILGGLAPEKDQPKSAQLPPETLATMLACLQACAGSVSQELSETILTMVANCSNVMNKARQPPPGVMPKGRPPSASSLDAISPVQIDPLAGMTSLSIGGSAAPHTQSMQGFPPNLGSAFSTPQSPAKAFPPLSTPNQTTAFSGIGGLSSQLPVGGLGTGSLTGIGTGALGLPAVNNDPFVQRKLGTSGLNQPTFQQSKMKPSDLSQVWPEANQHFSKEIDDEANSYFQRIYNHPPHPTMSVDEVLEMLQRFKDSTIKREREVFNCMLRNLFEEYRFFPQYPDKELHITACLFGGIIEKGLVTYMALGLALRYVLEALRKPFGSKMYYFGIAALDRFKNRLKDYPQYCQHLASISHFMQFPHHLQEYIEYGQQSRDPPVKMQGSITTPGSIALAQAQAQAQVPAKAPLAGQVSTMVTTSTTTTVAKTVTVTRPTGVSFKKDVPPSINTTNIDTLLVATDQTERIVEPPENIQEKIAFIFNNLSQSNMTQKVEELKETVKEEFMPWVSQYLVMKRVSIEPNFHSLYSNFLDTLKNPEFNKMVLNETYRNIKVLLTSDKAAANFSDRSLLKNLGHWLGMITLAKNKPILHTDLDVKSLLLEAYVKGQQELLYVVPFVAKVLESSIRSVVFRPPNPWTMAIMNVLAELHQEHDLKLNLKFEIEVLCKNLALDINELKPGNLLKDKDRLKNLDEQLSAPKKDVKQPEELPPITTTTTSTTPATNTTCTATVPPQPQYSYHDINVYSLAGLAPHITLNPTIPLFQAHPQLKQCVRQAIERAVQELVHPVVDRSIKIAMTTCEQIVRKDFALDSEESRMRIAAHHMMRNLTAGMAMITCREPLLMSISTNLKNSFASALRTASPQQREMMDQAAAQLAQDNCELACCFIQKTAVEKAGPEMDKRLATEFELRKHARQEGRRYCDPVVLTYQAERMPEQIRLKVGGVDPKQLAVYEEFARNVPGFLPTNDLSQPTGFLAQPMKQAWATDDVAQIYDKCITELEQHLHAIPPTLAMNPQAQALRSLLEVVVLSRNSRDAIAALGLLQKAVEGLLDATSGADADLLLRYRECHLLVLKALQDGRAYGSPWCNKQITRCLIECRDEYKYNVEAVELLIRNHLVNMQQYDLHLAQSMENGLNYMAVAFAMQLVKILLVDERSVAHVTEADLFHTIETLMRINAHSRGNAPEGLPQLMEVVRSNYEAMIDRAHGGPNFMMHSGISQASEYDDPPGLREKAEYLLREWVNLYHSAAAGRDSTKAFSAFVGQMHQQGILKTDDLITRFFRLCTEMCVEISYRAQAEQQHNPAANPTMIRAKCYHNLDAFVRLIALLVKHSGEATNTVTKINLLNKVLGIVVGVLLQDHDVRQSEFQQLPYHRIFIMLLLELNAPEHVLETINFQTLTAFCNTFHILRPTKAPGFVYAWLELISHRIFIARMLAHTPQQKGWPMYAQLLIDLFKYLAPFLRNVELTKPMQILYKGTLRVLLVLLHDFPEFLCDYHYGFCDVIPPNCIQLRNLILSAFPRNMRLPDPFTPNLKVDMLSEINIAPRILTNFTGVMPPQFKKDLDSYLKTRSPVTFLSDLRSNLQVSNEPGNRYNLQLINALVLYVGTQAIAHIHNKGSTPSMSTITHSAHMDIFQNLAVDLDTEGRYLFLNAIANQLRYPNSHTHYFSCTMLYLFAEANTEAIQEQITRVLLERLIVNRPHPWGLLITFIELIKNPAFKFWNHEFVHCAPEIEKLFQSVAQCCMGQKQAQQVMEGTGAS

[6] = biological target: CCR4-NOT transcription complex subunit 6-like (Homo sapiens) (UniProt Q96LI5); experiment: Binding affinity to CCR4-NOT transcription complex subunit 6-like in human INA-6 cells after 3 hrs by nanoLC-MS/MS method; type: cell-based; method in brief: as §1
[7] = biological target: CCR4-NOT transcription complex subunit 3 (Homo sapiens) (UniProt O75175); experiment: Binding affinity to CCR4-NOT transcription complex subunit 3 in human INA-6 cells after 3 hrs by nanoLC-MS/MS method; type: cell-based; method in brief: as §1
Sequence of CCR4-NOT transcription complex subunit 3 (Homo sapiens) (O75175 whole entry, one chain of several): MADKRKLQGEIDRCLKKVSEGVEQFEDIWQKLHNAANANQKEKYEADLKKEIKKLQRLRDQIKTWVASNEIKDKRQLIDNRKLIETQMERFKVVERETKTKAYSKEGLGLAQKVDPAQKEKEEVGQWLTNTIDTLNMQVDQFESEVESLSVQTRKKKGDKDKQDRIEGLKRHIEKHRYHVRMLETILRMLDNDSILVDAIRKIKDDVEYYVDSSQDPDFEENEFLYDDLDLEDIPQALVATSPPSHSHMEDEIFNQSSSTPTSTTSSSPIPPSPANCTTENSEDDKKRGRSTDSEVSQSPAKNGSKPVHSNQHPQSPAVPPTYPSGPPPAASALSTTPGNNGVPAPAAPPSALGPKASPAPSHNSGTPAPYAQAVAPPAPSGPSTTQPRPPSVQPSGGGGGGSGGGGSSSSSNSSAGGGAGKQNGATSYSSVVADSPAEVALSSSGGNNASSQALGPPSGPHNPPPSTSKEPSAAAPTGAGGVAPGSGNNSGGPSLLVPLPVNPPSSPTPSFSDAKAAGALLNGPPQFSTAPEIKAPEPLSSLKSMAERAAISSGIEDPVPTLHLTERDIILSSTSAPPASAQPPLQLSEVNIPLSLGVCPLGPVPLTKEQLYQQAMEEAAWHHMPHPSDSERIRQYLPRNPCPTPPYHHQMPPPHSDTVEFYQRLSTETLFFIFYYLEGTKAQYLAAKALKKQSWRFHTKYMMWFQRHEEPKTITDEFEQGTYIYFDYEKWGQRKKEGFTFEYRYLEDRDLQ

[8] = biological target: CCR4-NOT transcription complex subunit 4 (Homo sapiens) (UniProt O95628); experiment: Binding affinity to CCR4-NOT transcription complex subunit 4 in human INA-6 cells after 3 hrs by nanoLC-MS/MS method; type: cell-based; method in brief: as §1
[9] = biological target: Survival of motor neuron-related-splicing factor 30 (Homo sapiens) (UniProt O75940); experiment: Binding affinity to survival of motor neuron-related-splicing factor 30 in human INA-6 cells after 3 hrs by nanoLC-MS/MS method; type: cell-based; method in brief: as §1
[10] = biological target: Mitogen-activated protein kinase kinase kinase 5 (Homo sapiens) (UniProt Q99683); experiment: Binding affinity to MAP3K5 in human INA-6 cells after 3 hrs by nanoLC-MS/MS method; type: cell-based; method in brief: as §1
[11] = biological target: Mitogen-activated protein kinase kinase kinase 6 (Homo sapiens) (UniProt O95382); experiment: Binding affinity to MAP3K6 in human INA-6 cells after 3 hrs by nanoLC-MS/MS method; type: cell-based; method in brief: as §1
Peflin (Homo sapiens) = Peflin (Homo sapiens) (UniProt Q9UBV8); experiment: Binding affinity to PEF1 protein in human INA-6 cells after 3 hrs by nanoLC-MS/MS method; type: cell-based; method in brief: as §1
[12] = biological target: Programmed cell death protein 6 (Homo sapiens) (UniProt O75340); experiment: Binding affinity to PDCD6 protein in human INA-6 cells after 3 hrs by nanoLC-MS/MS method; type: cell-based; method in brief: as §1
[13] = biological target: Serine/threonine-protein phosphatase 6 regulatory ankyrin repeat subunit B (Homo sapiens) (UniProt Q8N8A2); experiment: Binding affinity to serine/threonine-protein phosphatase 6 regulatory ankyrin repeat subunit B in human INA-6 cells after 3 hrs by nanoLC-MS/MS method; type: cell-based; method in brief: as §1
[14] = biological target: Serine/threonine-protein phosphatase 6 regulatory ankyrin repeat subunit A (Homo sapiens) (UniProt O15084); experiment: Binding affinity to serine/threonine-protein phosphatase 6 regulatory ankyrin repeat subunit A in human INA-6 cells after 3 hrs by nanoLC-MS/MS method; type: cell-based; method in brief: as §1
Sequence of Serine/threonine-protein phosphatase 6 regulatory ankyrin repeat subunit A (Homo sapiens) (O15084 whole entry): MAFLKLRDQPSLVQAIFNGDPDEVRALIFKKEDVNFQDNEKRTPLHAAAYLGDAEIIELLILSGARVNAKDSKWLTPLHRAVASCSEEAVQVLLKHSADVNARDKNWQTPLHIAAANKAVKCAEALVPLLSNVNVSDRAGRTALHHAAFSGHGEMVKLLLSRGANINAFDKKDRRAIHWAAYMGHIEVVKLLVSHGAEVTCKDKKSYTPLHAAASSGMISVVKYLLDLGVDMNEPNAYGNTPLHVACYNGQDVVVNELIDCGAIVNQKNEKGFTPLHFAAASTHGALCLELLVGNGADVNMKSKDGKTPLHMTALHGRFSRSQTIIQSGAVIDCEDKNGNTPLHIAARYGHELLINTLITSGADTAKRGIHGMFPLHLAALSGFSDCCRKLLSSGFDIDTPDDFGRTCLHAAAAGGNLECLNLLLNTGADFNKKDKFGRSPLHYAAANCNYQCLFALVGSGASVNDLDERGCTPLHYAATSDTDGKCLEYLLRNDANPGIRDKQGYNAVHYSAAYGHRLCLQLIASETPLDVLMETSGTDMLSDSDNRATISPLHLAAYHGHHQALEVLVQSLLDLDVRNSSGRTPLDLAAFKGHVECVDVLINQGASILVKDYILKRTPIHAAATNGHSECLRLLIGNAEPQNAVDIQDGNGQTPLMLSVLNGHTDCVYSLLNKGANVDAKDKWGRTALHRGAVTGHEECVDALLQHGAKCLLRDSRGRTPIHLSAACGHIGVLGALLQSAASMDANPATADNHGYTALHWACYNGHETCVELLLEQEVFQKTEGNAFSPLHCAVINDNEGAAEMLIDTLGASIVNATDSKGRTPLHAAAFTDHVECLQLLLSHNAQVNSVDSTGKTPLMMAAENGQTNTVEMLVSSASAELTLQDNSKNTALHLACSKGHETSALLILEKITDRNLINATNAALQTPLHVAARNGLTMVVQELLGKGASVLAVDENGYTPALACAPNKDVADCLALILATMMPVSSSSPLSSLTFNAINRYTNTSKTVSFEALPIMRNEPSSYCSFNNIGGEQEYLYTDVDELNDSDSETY

[15] = biological target: Serine-protein kinase ATM (Homo sapiens) (UniProt Q13315); experiment: Binding affinity to ATM protein in human INA-6 cells after 3 hrs by nanoLC-MS/MS method; type: cell-based; method in brief: as §1
[16] = biological target: Serine/threonine-protein kinase ATR (Homo sapiens) (UniProt Q13535); experiment: Binding affinity to ATR protein in human INA-6 cells after 3 hrs by nanoLC-MS/MS method; type: cell-based; method in brief: as §1
[17] = biological target: Exportin-T (Homo sapiens) (UniProt O43592); experiment: Binding affinity to XPOT protein in human INA-6 cells after 3 hrs by nanoLC-MS/MS method; type: cell-based; method in brief: as §1
[18] = biological target: Serine/threonine-protein phosphatase 6 regulatory subunit 1 (Homo sapiens) (UniProt Q9UPN7); experiment: Binding affinity to PP6R1 protein in human INA-6 cells after 3 hrs by nanoLC-MS/MS method; type: cell-based; method in brief: as §1
[19] = biological target: CCR4-NOT transcription complex subunit 1 (Homo sapiens) (UniProt A5YKK6); experiment: Binding affinity to CNOT1 protein in human INA-6 cells after 3 hrs by nanoLC-MS/MS method; type: cell-based; method in brief: as §1
[20] = biological target: CCR4-NOT transcription complex subunit 9 (Homo sapiens) (UniProt Q92600); experiment: Binding affinity to RCD1 protein in human INA-6 cells after 3 hrs by nanoLC-MS/MS method; type: cell-based; method in brief: as §1
[21] = biological target: Stalled ribosome sensor GCN1 (Homo sapiens) (UniProt Q92616); experiment: Binding affinity to GCN1 protein in human INA-6 cells after 3 hrs by nanoLC-MS/MS method; type: cell-based; method in brief: as §1
[22] = biological target: Brefeldin A-inhibited guanine nucleotide-exchange protein 2 (Homo sapiens) (UniProt Q9Y6D5); experiment: Binding affinity to BIG2 protein in human INA-6 cells after 3 hrs by nanoLC-MS/MS method; type: cell-based; method in brief: as §1
[23] = biological target: Conserved oligomeric Golgi complex subunit 3 (Homo sapiens) (UniProt Q96JB2); experiment: Binding affinity to COG3 in human INA-6 cells after 3 hrs by nanoLC-MS/MS method; type: cell-based; method in brief: as §1
Sequence of Conserved oligomeric Golgi complex subunit 3 (Homo sapiens) (Q96JB2 whole entry, one chain of several): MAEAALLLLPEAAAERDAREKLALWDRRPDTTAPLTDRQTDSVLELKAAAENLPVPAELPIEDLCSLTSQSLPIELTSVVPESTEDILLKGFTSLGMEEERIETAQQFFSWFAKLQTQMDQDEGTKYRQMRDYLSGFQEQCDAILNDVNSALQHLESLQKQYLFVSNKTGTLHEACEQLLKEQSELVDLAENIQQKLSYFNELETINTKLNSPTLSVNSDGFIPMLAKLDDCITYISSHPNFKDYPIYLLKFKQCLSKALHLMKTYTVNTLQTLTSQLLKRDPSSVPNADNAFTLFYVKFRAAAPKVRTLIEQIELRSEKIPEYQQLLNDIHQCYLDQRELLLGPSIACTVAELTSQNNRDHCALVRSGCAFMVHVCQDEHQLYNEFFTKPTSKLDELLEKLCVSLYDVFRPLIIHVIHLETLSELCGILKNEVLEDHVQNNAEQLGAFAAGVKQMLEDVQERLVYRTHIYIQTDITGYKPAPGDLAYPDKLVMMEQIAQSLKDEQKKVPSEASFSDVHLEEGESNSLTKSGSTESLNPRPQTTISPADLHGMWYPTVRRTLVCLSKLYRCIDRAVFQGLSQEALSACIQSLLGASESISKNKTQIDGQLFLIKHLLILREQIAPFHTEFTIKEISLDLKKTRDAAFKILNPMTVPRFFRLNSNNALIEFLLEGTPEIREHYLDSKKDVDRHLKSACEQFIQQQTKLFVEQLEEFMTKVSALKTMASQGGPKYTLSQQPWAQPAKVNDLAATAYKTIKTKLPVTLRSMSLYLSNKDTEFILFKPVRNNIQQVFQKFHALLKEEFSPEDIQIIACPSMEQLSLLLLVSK

[24] = biological target: Conserved oligomeric Golgi complex subunit 4 (Homo sapiens) (UniProt Q9H9E3); experiment: Binding affinity to COG4 in human INA-6 cells after 3 hrs by nanoLC-MS/MS method; type: cell-based; method in brief: as §1
[25] = biological target: Conserved oligomeric Golgi complex subunit 6 (Homo sapiens) (UniProt Q9Y2V7); experiment: Binding affinity to COG6 in human INA-6 cells after 3 hrs by nanoLC-MS/MS method; type: cell-based; method in brief: as §1
[26] = biological target: Conserved oligomeric Golgi complex subunit 7 (Homo sapiens) (UniProt P83436); experiment: Binding affinity to COG7 in human INA-6 cells after 3 hrs by nanoLC-MS/MS method; type: cell-based; method in brief: as §1
[27] = biological target: Conserved oligomeric Golgi complex subunit 8 (Homo sapiens) (UniProt Q96MW5); experiment: Binding affinity to COG8 in human INA-6 cells after 3 hrs by nanoLC-MS/MS method; type: cell-based; method in brief: as §1

Activity [3] | Activity [4] | Activity [5] | Activity [6] | Activity [7] | Activity [8] | Activity [10] | Activity [11] | Activity (Peflin (Homo sapiens)) | Activity [13] | Activity [14] | Activity [15] | Activity [16] | Activity [17] | Activity [18] | Activity [19] | SMILES | HSP72 upregulation inhibition (active/not active) (INA-6 [1]) | activity call (active/not active) for inhibition of HSP27 upregulation (INA-6 [2]) | Activity [9] | Activity [12] | also measured
Active | Active | Active | Active | Active | Active | Active | Active | Active | Active | Active | Active | Active | Active | Active | Active | O=C(CCCC[C@@H]1SC[C@@H]2NC(=O)N[C@@H]21)NCCOCCOCCNCCOc1ccc(C(C(=O)NCc2ccccc2)N(C(=O)CCc2ccc(O)cc2)C2CC2)cc1 (mixture of isomers) | inactive | inactive | Active | Active | Activity [20]: Active; Activity [21]: Active; Activity [22]: Active; Activity [23]: Active; Activity [24]: Active; Activity [25]: Active; Activity [26]: Active; Activity [27]: Active
Active | Active | Active | Active | Active | Active | Active | Active | Active | Active | Active | Active | Active | Active | Active | Active | O=C(CCCC[C@@H]1SC[C@@H]2NC(=O)N[C@@H]21)NCCOCCOCCNCCOc1ccc(C(C(=O)NCc2ccccc2)N(C(=O)CCc2ccccc2)C2CC2)cc1 (mixture of isomers) | inactive | inactive | Active | Active | Activity [20]: Active; Activity [21]: Active; Activity [22]: Active; Activity [23]: Active; Activity [24]: Active; Activity [25]: Active; Activity [26]: Active; Activity [27]: Active
